For test [1], the target named is Mitogen-activated protein kinase 9 (Homo sapiens) (UniProt P45984). The test can be described thus: Inhibition of JNK2 at 0.1 uM by Cherenkov counting in presence of 20 uM ATP. The essentials: (§1)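 Single-concentration selectivity screen at 0.1 μM against a panel of 76 protein kinases. Each kinase was run at an ATP level approximating its Km for ATP. Output is mean residual activity as % of the control assay without compound, n = 3 ± SD.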

Test [2] shares this target. The test can be described thus: Inhibition of JNK2 assessed as residual activity at 0.1 uM by Cherenkov counting relative to control in presence of 20 uM ATP. In outline:
as §1

For test [3], the target named is Mitogen-activated protein kinase 14 (Homo sapiens, UniProt Q16539). The test can be described thus: Inhibition of p38alpha assessed as residual activity at 0.1 uM by Cherenkov counting relative to control. The essentials:
(§2)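 Single-concentration screen at 0.1 μM in a 76-kinase panel. ATP for each kinase was set near its Km for ATP. Residual activity is given as a percentage of control assays without compound, mean of n = 3 ± SD.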

The target of test [4] is Ribosomal protein S6 kinase beta-1 (Homo sapiens) (UniProt P23443). The test can be described thus: Inhibition of S6K1 assessed as residual activity at 0.1 uM by Cherenkov counting relative to control in presence of 20 uM ATP. In outline:
as §2

The target of test [5] is T1, Serine/threonine-protein kinase D1 (Homo sapiens) (UniProt Q15139).
T1 sequence (whole entry): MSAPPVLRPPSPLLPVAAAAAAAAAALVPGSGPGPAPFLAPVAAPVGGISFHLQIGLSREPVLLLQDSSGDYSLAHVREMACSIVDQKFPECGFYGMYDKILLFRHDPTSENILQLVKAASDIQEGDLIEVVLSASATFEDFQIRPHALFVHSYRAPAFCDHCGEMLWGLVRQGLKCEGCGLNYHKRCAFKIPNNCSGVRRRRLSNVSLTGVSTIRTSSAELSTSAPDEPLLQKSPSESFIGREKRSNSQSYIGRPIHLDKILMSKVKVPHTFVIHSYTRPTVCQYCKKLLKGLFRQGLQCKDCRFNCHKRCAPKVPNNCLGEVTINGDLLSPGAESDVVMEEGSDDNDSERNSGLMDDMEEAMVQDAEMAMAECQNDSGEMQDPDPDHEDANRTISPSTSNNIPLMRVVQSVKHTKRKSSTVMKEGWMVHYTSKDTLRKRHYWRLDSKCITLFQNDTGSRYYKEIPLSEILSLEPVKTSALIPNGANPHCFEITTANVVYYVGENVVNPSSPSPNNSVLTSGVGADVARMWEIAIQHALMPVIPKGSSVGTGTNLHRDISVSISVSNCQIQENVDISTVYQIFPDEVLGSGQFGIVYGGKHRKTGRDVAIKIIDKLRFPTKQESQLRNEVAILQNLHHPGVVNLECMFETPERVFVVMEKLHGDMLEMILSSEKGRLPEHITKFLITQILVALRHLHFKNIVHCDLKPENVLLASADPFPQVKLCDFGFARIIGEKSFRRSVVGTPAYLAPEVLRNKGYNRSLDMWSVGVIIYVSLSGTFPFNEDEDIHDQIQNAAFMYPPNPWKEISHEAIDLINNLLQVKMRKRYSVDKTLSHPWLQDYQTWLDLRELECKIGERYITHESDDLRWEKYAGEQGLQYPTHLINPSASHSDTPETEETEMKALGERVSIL
Put plainly: Inhibition of PKD1 assessed as residual activity at 0.1 uM by Cherenkov counting relative to control in presence of 50 uM ATP. In outline: as §2

The target of test [6] is Aurora kinase B (Homo sapiens) (UniProt Q96GD4). Put plainly: Inhibition of Aurora B assessed as residual activity at 0.1 uM by Cherenkov counting relative to control in presence of 20 uM ATP. The essentials:
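Single-concentration screen at 0.1 µM across a panel of 76 protein kinases. Each kinase was run at an ATP concentration approximating its ATP Km. Results are % mean residual activity versus control assays without compound (n = 3 ± SD).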

For test [7], the target named is Tyrosine-protein kinase Lck (Homo sapiens) (UniProt P06239). Put plainly: Inhibition of Lck assessed as residual activity at 0.1 uM by Cherenkov counting relative to control in presence of 50 uM ATP. In outline:
as §1

Test [8] deals with RAC-beta serine/threonine-protein kinase (Homo sapiens) (UniProt P31751). The test can be described thus: Inhibition of PKBbeta assessed as residual activity at 10 uM by Cherenkov counting relative to control in presence of 50 uM ATP. In outline: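 Single-concentration profiling at 10 μM in a 78-kinase panel. Kinase activity is expressed as a percentage of control assays run without compound.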
Chain of RAC-beta serine/threonine-protein kinase (Homo sapiens) (P31751 whole entry): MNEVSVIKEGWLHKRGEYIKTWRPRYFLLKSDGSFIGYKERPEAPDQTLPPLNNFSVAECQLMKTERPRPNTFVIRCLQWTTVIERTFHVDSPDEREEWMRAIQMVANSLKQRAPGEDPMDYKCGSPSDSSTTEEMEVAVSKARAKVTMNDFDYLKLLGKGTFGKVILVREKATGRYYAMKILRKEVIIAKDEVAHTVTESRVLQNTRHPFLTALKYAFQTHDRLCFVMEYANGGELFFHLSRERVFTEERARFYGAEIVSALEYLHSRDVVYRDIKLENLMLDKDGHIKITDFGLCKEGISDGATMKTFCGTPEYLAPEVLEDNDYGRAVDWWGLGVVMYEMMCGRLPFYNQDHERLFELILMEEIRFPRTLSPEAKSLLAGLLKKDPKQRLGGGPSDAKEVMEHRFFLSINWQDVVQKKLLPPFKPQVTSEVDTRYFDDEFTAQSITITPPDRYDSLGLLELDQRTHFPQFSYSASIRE

Test [9] has as its target Serine/threonine-protein kinase Chk2 (Homo sapiens) (UniProt O96017). The test can be described thus: Inhibition of CHK2 assessed as residual activity at 10 uM by Cherenkov counting relative to control in presence of 20 uM ATP. In outline:
(§3)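 Single-point profiling at 10 µM in a panel of 78 protein kinases. Kinase activity is expressed as a percentage relative to control assays without compound.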

Test [10] addresses T2, Serine/threonine-protein kinase BRSK2 (Homo sapiens) (UniProt Q8IWQ3).
T2 sequence (whole entry): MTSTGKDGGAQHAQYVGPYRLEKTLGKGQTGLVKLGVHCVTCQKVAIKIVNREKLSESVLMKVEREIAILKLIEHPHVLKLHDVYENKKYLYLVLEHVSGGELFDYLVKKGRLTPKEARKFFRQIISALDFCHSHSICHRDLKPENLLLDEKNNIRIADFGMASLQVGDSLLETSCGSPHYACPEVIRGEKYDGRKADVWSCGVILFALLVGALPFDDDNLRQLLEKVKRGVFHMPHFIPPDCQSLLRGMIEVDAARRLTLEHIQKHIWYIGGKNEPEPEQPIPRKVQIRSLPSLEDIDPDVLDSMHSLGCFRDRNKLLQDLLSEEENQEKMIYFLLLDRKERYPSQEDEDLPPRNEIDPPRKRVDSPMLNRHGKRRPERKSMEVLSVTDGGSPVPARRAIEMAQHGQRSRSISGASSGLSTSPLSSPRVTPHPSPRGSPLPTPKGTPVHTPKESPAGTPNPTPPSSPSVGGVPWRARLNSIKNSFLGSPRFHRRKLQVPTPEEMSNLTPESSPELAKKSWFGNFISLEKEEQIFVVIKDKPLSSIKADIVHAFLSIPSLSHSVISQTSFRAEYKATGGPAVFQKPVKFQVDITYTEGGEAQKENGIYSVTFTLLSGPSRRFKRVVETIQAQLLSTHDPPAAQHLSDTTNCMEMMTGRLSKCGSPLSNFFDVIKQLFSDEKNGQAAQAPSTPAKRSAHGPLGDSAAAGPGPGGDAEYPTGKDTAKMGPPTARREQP
Put plainly: Inhibition of BRSK2 assessed as residual activity at 10 uM by Cherenkov counting relative to control in presence of 50 uM ATP. The essentials:
as §3

Test [11] deals with Casein kinase I isoform delta (Homo sapiens, UniProt P48730). The test can be described thus: Inhibition of CK1delta assessed as residual activity at 10 uM by Cherenkov counting relative to control in presence of 20 uM ATP. The essentials:
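CK1δ tested within a 78-protein-kinase panel with compound at 10 µM. Activity is expressed as a percentage of kinase activity relative to control assays run without compound.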

Inhibition and Activity data for four compounds are collected here from ChEMBL document CHEMBL1155278, “3,4-Diaryl-isoxazoles and -imidazoles as potent dual inhibitors of p38alpha mitogen activated protein kinase and casein kinase 1delta” (J Med Chem, 2009).

Chain of Mitogen-activated protein kinase 9 (Homo sapiens) (P45984 whole entry, looked up): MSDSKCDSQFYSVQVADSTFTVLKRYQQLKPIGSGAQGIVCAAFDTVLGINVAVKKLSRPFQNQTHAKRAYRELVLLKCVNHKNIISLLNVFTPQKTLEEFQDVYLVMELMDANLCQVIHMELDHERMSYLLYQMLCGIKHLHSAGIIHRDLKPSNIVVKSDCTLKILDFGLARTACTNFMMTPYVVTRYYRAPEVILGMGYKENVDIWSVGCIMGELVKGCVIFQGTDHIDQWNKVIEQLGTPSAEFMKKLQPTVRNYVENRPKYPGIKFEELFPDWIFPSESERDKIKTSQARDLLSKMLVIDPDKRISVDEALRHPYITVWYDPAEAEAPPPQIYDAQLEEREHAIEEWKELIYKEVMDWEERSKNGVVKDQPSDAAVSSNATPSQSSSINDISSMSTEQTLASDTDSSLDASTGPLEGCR
Chain of Tyrosine-protein kinase Lck (Homo sapiens) (P06239 2-509 limits assumed): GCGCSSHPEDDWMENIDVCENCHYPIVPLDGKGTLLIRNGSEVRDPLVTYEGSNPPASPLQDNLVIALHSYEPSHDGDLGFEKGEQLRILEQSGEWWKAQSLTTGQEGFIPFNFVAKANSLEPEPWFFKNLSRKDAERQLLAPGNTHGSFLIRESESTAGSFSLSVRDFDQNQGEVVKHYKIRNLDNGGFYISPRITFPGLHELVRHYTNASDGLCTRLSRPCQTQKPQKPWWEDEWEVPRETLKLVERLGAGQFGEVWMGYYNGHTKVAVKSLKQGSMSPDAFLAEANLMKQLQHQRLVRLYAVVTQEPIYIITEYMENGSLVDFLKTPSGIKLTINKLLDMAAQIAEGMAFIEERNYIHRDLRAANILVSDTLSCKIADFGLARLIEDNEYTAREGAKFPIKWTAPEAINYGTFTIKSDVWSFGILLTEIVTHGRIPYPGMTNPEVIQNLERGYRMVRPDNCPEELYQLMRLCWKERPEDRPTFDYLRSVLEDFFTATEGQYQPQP
Chain of Aurora kinase B (Homo sapiens) (Q96GD4 whole entry): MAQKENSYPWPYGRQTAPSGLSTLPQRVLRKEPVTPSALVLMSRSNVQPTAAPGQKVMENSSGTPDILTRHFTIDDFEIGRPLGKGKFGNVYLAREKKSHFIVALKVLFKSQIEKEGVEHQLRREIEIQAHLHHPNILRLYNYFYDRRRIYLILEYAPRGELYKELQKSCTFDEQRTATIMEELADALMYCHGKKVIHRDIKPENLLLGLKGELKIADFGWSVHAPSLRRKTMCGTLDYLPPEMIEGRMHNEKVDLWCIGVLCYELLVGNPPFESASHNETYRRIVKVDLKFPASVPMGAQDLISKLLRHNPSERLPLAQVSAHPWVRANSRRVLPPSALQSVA
Chain of Casein kinase I isoform delta (P48730 whole entry, looked up, canonical isoform): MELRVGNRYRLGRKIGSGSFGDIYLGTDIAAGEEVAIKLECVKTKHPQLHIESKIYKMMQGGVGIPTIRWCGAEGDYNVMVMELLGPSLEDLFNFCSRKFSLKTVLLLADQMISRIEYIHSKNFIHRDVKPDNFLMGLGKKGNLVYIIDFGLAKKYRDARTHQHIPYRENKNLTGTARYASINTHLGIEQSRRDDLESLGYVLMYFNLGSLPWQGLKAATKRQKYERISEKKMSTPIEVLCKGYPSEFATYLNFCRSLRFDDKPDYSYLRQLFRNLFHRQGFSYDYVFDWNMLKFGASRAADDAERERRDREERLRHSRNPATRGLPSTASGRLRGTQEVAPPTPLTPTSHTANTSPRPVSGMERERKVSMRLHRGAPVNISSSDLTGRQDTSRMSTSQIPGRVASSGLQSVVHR
Chain of Serine/threonine-protein kinase Chk2 (Homo sapiens) (O96017 whole entry): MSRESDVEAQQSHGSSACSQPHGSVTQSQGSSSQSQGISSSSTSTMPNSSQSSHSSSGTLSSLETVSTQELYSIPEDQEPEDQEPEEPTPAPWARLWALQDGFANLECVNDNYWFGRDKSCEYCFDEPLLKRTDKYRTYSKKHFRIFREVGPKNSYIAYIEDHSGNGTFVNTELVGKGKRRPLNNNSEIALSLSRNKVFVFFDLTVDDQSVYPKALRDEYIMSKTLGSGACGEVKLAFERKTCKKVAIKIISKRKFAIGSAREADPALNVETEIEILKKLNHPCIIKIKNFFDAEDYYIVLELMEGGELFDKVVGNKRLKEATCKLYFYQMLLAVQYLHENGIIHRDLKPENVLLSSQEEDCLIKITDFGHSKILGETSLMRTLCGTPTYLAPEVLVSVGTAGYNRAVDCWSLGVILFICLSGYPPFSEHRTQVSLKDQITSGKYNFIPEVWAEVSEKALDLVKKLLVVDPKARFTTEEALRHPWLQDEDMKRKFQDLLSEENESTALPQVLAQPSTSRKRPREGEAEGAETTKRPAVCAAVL
Chain of Mitogen-activated protein kinase 14 (Q16539 whole entry): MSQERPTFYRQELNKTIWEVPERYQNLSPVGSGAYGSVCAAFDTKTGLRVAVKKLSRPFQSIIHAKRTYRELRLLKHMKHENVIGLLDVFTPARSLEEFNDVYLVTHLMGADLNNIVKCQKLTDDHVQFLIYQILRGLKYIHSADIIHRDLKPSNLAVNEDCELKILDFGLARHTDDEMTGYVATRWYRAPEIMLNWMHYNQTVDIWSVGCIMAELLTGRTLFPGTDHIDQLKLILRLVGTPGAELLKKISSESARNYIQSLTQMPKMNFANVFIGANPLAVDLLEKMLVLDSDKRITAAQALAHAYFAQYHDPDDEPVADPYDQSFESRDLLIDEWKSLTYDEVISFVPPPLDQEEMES
Chain of Ribosomal protein S6 kinase beta-1 (Homo sapiens) (P23443 whole entry, looked up): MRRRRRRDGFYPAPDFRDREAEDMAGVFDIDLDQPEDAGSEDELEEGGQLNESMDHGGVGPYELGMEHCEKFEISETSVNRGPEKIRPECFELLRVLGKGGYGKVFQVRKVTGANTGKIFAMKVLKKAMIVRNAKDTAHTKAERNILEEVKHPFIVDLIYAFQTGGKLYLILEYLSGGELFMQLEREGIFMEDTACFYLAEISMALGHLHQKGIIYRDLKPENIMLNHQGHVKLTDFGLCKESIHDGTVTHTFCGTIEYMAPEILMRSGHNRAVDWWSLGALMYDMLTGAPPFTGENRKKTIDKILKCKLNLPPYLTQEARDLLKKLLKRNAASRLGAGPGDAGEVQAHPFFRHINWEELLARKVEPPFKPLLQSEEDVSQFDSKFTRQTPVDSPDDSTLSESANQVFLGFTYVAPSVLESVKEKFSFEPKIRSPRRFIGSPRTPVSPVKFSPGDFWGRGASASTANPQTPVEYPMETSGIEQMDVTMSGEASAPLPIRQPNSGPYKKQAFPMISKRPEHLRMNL

As a reminder, the inhibition is the drop in the measured response relative to a control, in per cent. As for `COc1ccc(/C=C/C(=O)Nc2cc(-c3[nH]c(SC)nc3-c3ccc(F)cc3)ccn2)c(OC)c1`, the inhibition in test [1] came out at 69%. In addition, the Activity in test [2] came out at 31%; in test [3], 3%; in test [4], 67%; in test [5], 88%; in [6], 93%; in test [7], 50%.
Turning to `CC(C)c1onc(-c2ccc(F)cc2)c1-c1ccncc1`, the Activity in [8] is 101%; in [9] it was 104%; in test [10], 87%; in test [11], 6%.
Regarding `CC(C)c1noc(-c2ccc(F)cc2)c1-c1ccncc1`, the Activity in test [8] came to 104%; in test [9], 109%; in test [10], 93%; in [11] it was 55%.
For `COc1ccc(/C=C/C(=O)Nc2cc(-c3[nH]c([S+](C)[O-])nc3-c3ccc(F)cc3)ccn2)c(OC)c1` (configuration not stated), in test [1], the inhibition came out at 88%. The Activity in [2] turned out to be 12%; in test [3], 5%; in [4], 74%; in test [5], 97%; in [6], 93%; in test [7], 74%.
